Reference: ChEMBL document CHEMBL3259554, “Discovery, synthesis, and optimization of antimalarial 4(1H)-quinolone-3-diarylethers” (J Med Chem, 2014)
Activity calls are given as the source filed them. The rule behind the calls is not given here.

Legend:
Plasmodium falciparum [1] = assay: Antimalarial activity against chloroquine-sensitive Plasmodium falciparum D6 MRA-285 infected in human red blood cells assessed as suppression of parasitemia after 72 hrs by SYBR Green I-based fluorescence method; type: functional, organism-based; conditions: D6 MRA-285, 72 h
Outline: (§1)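 Asynchronous parasites in human erythrocytes, RPMI-1640 with HEPES, hypoxanthine, glucose, glutamine, 0.5% Albumax II; 2% hematocrit, 0.2% initial parasitemia. Triplicate 2-fold dilutions from 1 μM (lower start if needed), 72 h at 37 °C under 5% O2/5% CO2/90% N2. SYBR Green I dye-detergent added, 1 h dark at room temperature, fluorescence read. EC50 averaged over at least three determinations.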

[2] = Antimalarial activity against multidrug-resistant Plasmodium falciparum Dd2 MRA-156 infected in human red blood cells assessed as suppression of parasitemia after 72 hrs by SYBR Green I-based fluorescence method; type: functional; outline: as §1
Plasmodium falciparum [3] = assay: Antimalarial activity against atovaquone-resistant clinical isolate Plasmodium falciparum TM90-C2B infected in human red blood cells assessed as suppression of parasitemia after 72 hrs by SYBR Green I-based fluorescence method; type: functional, organism-based; outline: as §1
HepG2 = assay: Cytotoxicity against human HepG2 cells after 24 hrs incubation by Alamar Blue assay; type: cell-based; conditions: HepG2, 24 h
Outline: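 HepG2 cells grown in RPMI-1640 with 10% FBS and seeded at 2 × 10⁴ cells/well, attached overnight. Drug serially diluted from 10 mM DMSO stocks to 2.5 nM–10 μM and incubated 24–36 h. Medium then replaced and cells kept a further 24 h. Resazurin added (final 10 μM) for 3 h, fluorescence read at ex 560/em 590 nm. Run in triplicate; IC50 by nonlinear logistic regression.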

Plasmodium yoelii [4] = assay: Antimalarial activity against Plasmodium yoelii MR4 MRA-428 infected in mouse CF1 assessed as reduction on parasite burden administered through oral gavage once daily for 4 days; type: functional
Outline: (§2)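 P. yoelii-infected mice, randomly grouped in fours; dosing began day after inoculation (day 1), once daily by oral gavage in PEG-400 for four successive days; initial doses 0.1, 0.3, 1.0, 3.0, 10 mg/kg/day, range adjusted as needed. Day-5 Giemsa-smear parasitemia vs drug-free controls; ED50 derived graphically. Cure = parasite free 30 days after last dose; cure dose termed non-recrudescence dose.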

Plasmodium yoelii [5] = assay: Antimalarial activity against Plasmodium yoelii MR4 MRA-428 infected in mouse CF1 assessed as dose required to achieve cure measured as 30 days survival administered through oral gavage once daily for 4 days; type: functional; outline: as §2
[6] = Inhibition of human cytochrome bc1 complex derived from HEK293 cell mitochondria using 50 uM decylubiquinol as substrate
Outline: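 Mitochondria isolated from HEK-293 cells by Dounce homogenization and differential centrifugation, dispersed in 2 mg/mL dodecyl maltoside for 45 min on ice, then clarified. Baseline-subtracted initial rates expressed as a fraction of uninhibited control.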

[7] = Inhibition of cytochrome bc1 complex isolated from trophozoite stage Plasmodium falciparum
Outline: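 P. falciparum mitochondrial preparation assayed for cytochrome c reductase at 35 °C in a stirred cuvette. Buffer: 100 μM decylubiquinol, 100 μM horse heart cytochrome c, 0.1 mg/mL dodecyl maltoside, 60 mM HEPES pH 7.4, 10 mM malonate, 1.0 mM EDTA, 2.0 mM KCN. Baseline subtracted from the initial rate; activity expressed as a fraction of uninhibited control.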

Plasmodium yoelii [8] = assay: Antimalarial activity against Plasmodium yoelii MR4 MRA-428 infected in mouse CF1 assessed as reduction on parasite burden at 64 mg/kg administered through oral gavage once daily for 4 days; type: functional, organism-based; design: dose 64 mg/kg
Outline: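 P. yoelii model in mice, randomized into groups of four. Oral gavage in PEG-400 once daily for four successive days, starting the day after inoculation. Giemsa-stained blood smears read microscopically on day 5. Parasite burden compared with drug-free controls. Animals parasite free 30 days after the last dose counted as cured.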

Liver microsome [9] = assay: Metabolic stability in rat liver microsomes; type: ADME
Outline: (§3)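 Compound at 1 μM incubated at 37 °C with liver microsomes (0.4 mg protein/mL) in 0.1 M phosphate pH 7.4. Started with an NADPH-regenerating system plus MgCl₂ and quenched with cold acetonitrile at time points up to 60 min. Parent loss followed by LC-MS and fitted to first-order decay to give half-life and intrinsic clearance. E_H used liver blood flow of 20.7 (human) or 55.2 (rat) mL/min/kg.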

Liver microsome [10] = assay: Metabolic stability in human liver microsomes; type: ADME; outline: as §3

Row | SMILES | EC50 (Plasmodium falciparum [1]) | EC50 [2] | EC50 (Plasmodium falciparum [3]) | IC50 (HepG2) | ED50 (Plasmodium yoelii [4]; MR4 MRA-428, po, 96 h) | NRD (Plasmodium yoelii [5]) | IC50 [6] | IC50 [7] | ED50 (Plasmodium yoelii [4]) | Activity (Plasmodium yoelii [8]) | Stability (Liver microsome [9]) | Stability (Liver microsome [10])
1 | Cc1[nH]c2ccc(F)cc2c(=O)c1-c1ccc(Oc2ccc(OC(F)(F)F)cc2)nc1 | 13 nM | 13 nM | 11 nM | > 10000 nM |  |  |  |  |  |  |  | 
2 | COc1cc2[nH]c(C)c(-c3ccc(Oc4ccc(C(F)(F)F)cc4)cc3)c(=O)c2cc1Cl | 0.3 nM | 0.3 nM | 0.05 nM | > 10000 nM | 0.03 mg/kg/day | 1 mg/kg/day |  |  |  |  |  | 
3 | Cc1[nH]c2ccccc2c(=O)c1-c1ccc(Oc2ccc(OC(F)(F)F)cc2)cc1 | 4.1 nM | 5.9 nM | 7.5 nM | > 10000 nM | 0.1 mg/kg/day | 3 mg/kg/day | 1900 nM | 8.9 nM |  |  |  | 
4 | CCCCCCCc1c(C)nc2cc(OC)ccc2c1O | 3.8 nM | 3.1 nM | 11 nM | > 10000 nM |  | inactive | > 10000 nM |  | inactive |  |  | 
5 | Cc1[nH]c2ccccc2c(=O)c1-c1ccc(Oc2ccccc2)cc1 | 8.4 nM | 12 nM | 7.2 nM | > 10000 nM |  |  |  |  |  |  |  | 
6 | COc1cc2[nH]c(C)c(-c3cnc(Oc4ccc(OC(F)(F)F)cc4)nc3)c(=O)c2cc1Cl | > 2500 nM | > 2500 nM | > 2500 nM | > 10000 nM |  |  |  |  |  |  |  | 
7 | COc1cc2[nH]c(C)c(-c3ccc(Oc4ccc(F)c(OC(F)(F)F)c4)cc3)c(=O)c2cc1Cl | 0.4 nM | 0.5 nM | 0.3 nM | > 10000 nM | 0.06 mg/kg/day | >3 mg/kg/day |  |  |  |  |  | 
8 | O=C1C(O)=C([C@H]2CC[C@H](c3ccc(Cl)cc3)CC2)C(=O)c2ccccc21 [ATOVAQUONE] | 0.1 nM | 0.1 nM | 7700 nM | > 10000 nM |  |  | 410 nM | 2 nM |  |  |  | 
9 | COc1cc2[nH]c(C)c(-c3ccc(Oc4ccc(C(F)(F)F)cn4)cc3)c(=O)c2cc1Cl | 8.1 nM | 6.8 nM | 4.1 nM | > 10000 nM |  |  |  |  |  |  |  | 
10 | CCN(CC)CCCC(C)Nc1ccnc2cc(Cl)ccc12 (centres undefined) [CHLOROQUINE] |  |  |  |  | 2.2 mg/kg/day | >64 mg/kg/day |  |  |  | inactive |  | 
11 | Cc1[nH]c2ccc(Cl)cc2c(=O)c1-c1ccc(Oc2ccc(OC(F)(F)F)cc2)cc1 | 3.2 nM | 5.6 nM | 2.3 nM | > 10000 nM | 0.2 mg/kg/day | >3 mg/kg/day | > 10000 nM |  |  |  | Stable | Stable
12 | COc1cc2[nH]c(C)c(-c3ccc(Oc4ccccc4)cc3)c(=O)c2cc1F | 40 nM | 43 nM | 8.5 nM | > 10000 nM |  |  |  |  |  |  |  | 
13 | CCCCCCCc1c(C)[nH]c2cc(OC)c(Cl)cc2c1=O | 1.4 nM | 2.3 nM | 0.8 nM |  |  |  | > 10000 nM |  |  |  |  | 
14 | COc1cc2[nH]c(C)c(-c3ccc(Oc4ccc(OC(F)(F)F)cc4)cn3)c(=O)c2cc1Cl | 0.4 nM | 0.5 nM | 0.2 nM | > 10000 nM | < 1 mg/kg/day | >3 mg/kg/day |  |  |  |  |  | 
15 | COc1cc2[nH]c(C)c(-c3ccc(Oc4ccc(OC(F)(F)F)cc4)nc3)c(=O)c2cc1Cl | 0.3 nM | 0.2 nM | 0.4 nM | > 10000 nM | 0.3 mg/kg/day | >3 mg/kg/day |  |  |  |  |  | 
16 | COc1cc2[nH]c(C)c(-c3ccc(Oc4ccc(OC(F)(F)F)cc4)cc3)c(=O)c2cc1F | 1.4 nM | 1.4 nM | 0.5 nM | > 10000 nM | 0.05 mg/kg/day |  | > 10000 nM |  |  |  | Stable | Stable
17 | Cc1[nH]c2ccc(Cl)cc2c(=O)c1-c1ccc(Oc2ccc(OC(F)(F)F)cc2)nc1 | 3.6 nM | 6.1 nM | 1.5 nM | > 10000 nM |  |  |  |  |  |  |  | 
18 | COc1cc2[nH]c(C)c(-c3ccc(Oc4ccc(F)cc4)cc3)c(=O)c2cc1Cl | 0.8 nM | 3.8 nM |  | > 10000 nM | < 1 mg/kg/day | >3 mg/kg/day |  |  |  |  |  | 
19 | COc1cc2[nH]c(C)c(-c3ccc(Oc4cccc(OC(F)(F)F)c4)cc3)c(=O)c2cc1Cl | 0.03 nM | 0.03 nM | < 0.03 nM | > 10000 nM | > 3 mg/kg/day | >3 mg/kg/day |  |  |  |  |  | 
20 | COc1cc2[nH]c(C)c(-c3ccc(Oc4ccc(OC(F)(F)F)c(F)c4)cc3)c(=O)c2cc1Cl | 12 nM | 12 nM | 5.8 nM | > 10000 nM |  |  |  |  |  |  |  | 
21 | COc1cc2[nH]c(C)c(-c3ccc(Oc4ccc(Cl)cc4)cc3)c(=O)c2cc1Cl | 1.9 nM | 1.8 nM | 1.2 nM | > 10000 nM | 0.05 mg/kg/day | >0.3 mg/kg/day |  |  |  |  |  | 
22 | COc1ccc2c(=O)c(-c3ccc(Oc4ccc(OC(F)(F)F)cc4)cc3)c(C)[nH]c2c1 | 1.7 nM | 3.4 nM | 2.3 nM | > 10000 nM |  |  | > 10000 nM |  |  |  | Unstable | Unstable
23 | Cc1[nH]c2ccc(F)cc2c(=O)c1-c1ccc(Oc2ccc(OC(F)(F)F)cc2)cc1 | 1.5 nM | 2.4 nM | 1.7 nM | > 10000 nM | 0.1 mg/kg/day | 3 mg/kg/day | > 10000 nM |  |  |  | Stable | Stable
24 | Cc1[nH]c2ccccc2c(=O)c1-c1ccc(Oc2ccc(OC(F)(F)F)cc2)nc1 | 3 nM | 5.8 nM | 4.3 nM | > 10000 nM |  |  |  |  |  |  |  | 
